Results from ChEMBL document CHEMBL1123801, “Synthesis and antifungal activity of new 1-vinylimidazoles” (1987).
In brackets after ≈: the same amount, converted by molar mass.

What was measured:
Assay type in all cases: functional
[1] = test system: Candida albicans; assay: Minimum inhibitory concentration (MIC) against Candida albicans
How it was run: (§1)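 Broth microdilution in Sabouraud's glucose broth. Final inocula 1×10^5 cells/mL for the yeast (C. albicans) and 1×10^5 conidia/mL for the mold (A. fumigatus) and the dermatophyte (T. asteroides). MIC read as the fungistatic end point. Lowest value of duplicated experiments.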

[2] = test system: Aspergillus fumigatus; assay: Minimum inhibitory concentration (MIC) against Aspergillus fumigatus; how it was run: as §1
[3] = test system: Trichophyton benhamiae; assay: Minimum inhibitory concentration against Trichophyton asteroides; how it was run: as §1

Row | Structure (SMILES) | MIC [1] [µg/mL] | MIC [2] [µg/mL] | MIC [3] [µg/mL]
1 | C=C(c1cc(Cl)ccc1OCc1ccc(C(=O)OC)cc1)n1ccnc1 | 25 (≈ 67.8 µM) | 6.2 (≈ 16.8 µM) | 0.1 (≈ 0.271 µM)
2 | CC(C)=C(c1cc(Cl)ccc1OCc1ccc(Cl)c(Cl)c1)n1ccnc1 | 12.5 (≈ 30.7 µM) | 6.2 (≈ 15.2 µM) | 3.1 (≈ 7.6 µM)
3 | CC(C)=C(c1ccccc1OCCCOc1ccccc1)n1ccnc1 | 25 (≈ 71.7 µM) | 6.2 (≈ 17.8 µM) | 3.1 (≈ 8.9 µM)
4 | C=C(c1cc(Cl)ccc1OC(C)c1ccsc1)n1ccnc1 (stereo not given) | 12.5 (≈ 37.8 µM) | 3.1 (≈ 9.37 µM) | 0.1 (≈ 0.302 µM)
5 | CCC=C(c1cc(Cl)ccc1OCc1ccc(Cl)cc1Cl)n1ccnc1 | 12.5 (≈ 30.7 µM) | 0.8 (≈ 1.96 µM) | 0.2 (≈ 0.491 µM)
6 | C=C(c1cc(Cl)cc(Cl)c1OCc1ccsc1)n1ccnc1 | > 100 | 100 (≈ 285 µM) | 6.2 (≈ 17.7 µM)
7 | C=C(c1ccccc1OCc1ccccc1Cl)n1ccnc1 | 6.2 (≈ 19.9 µM) | 0.8 (≈ 2.57 µM) | 0.1 (≈ 0.322 µM)
8 | C=C(c1ccccc1OC(C)c1ccc(Cl)cc1)n1ccnc1 (stereo not given) | 3.1 (≈ 9.54 µM) | 6.2 (≈ 19.1 µM) | 0.1 (≈ 0.308 µM)
9 | C=C(c1cc(Cl)ccc1OCc1ccsc1Cl)n1ccnc1 | 25 (≈ 71.2 µM) | 6.2 (≈ 17.7 µM) | 0.1 (≈ 0.285 µM)
10 | C=C(c1ccccc1OC(C)c1ccccc1)n1ccnc1 (stereo not given) | 25 (≈ 86.1 µM) | 6.2 (≈ 21.4 µM) | 0.1 (≈ 0.344 µM)
11 | CC(C)=C(c1cc(Cl)ccc1OCCCOc1ccc(Cl)cc1)n1ccnc1 | > 100 | > 100 | 3.1 (≈ 7.43 µM)
12 | C=C(c1cc(Cl)cc(Cl)c1OCc1ccccc1)n1ccnc1 | > 100 | > 100 | 3.1 (≈ 8.98 µM)
13 | C=C(c1ccccc1OCc1ccc([N+](=O)[O-])cc1)n1ccnc1 | 12.5 (≈ 38.9 µM) | 6.2 (≈ 19.3 µM) | 0.1 (≈ 0.311 µM)
14 | C=C(c1ccccc1OCCOc1ccccc1)n1ccnc1 | 50 (≈ 163 µM) | 12.5 (≈ 40.8 µM) | 0.1 (≈ 0.326 µM)
15 | CC=C(c1ccccc1OCc1ccc(Cl)cc1Cl)n1ccnc1 | 12.5 (≈ 34.8 µM) | 0.1 (≈ 0.278 µM) | 6.2 (≈ 17.3 µM)
16 | C=C(c1ccccc1OCc1ccc(C)cc1)n1ccnc1 | 3.1 (≈ 10.7 µM) | 3.1 (≈ 10.7 µM) | 0.1 (≈ 0.344 µM)
17 | C=C(c1ccccc1OCCC)n1ccnc1 | 100 (≈ 438 µM) | 1.6 (≈ 7.01 µM) | 0.1 (≈ 0.438 µM)
18 | C=C(c1ccc(Cl)cc1OC)n1ccnc1 | > 100 | 100 (≈ 426 µM) | 25 (≈ 107 µM)
19 | C=C(c1cc(Cl)ccc1OCCCC)n1ccnc1 | 25 (≈ 90.3 µM) | 0.4 (≈ 1.45 µM) | 0.2 (≈ 0.723 µM)
20 | C=C(c1ccccc1OC(CC)c1ccccc1)n1ccnc1 (stereo not given) | 6.2 (≈ 20.4 µM) | 3.1 (≈ 10.2 µM) | 0.1 (≈ 0.329 µM)

Row | Structure (SMILES) | MIC [1] [µg/mL] | MIC [2] [µg/mL] | MIC [3] [µg/mL]
21 | CC(C)=C(c1ccccc1OCc1ccc(C)cc1)n1ccnc1 | 25 (≈ 78.5 µM) | 6.2 (≈ 19.5 µM) | 3.1 (≈ 9.74 µM)
22 | C=C(c1cc(Cl)ccc1OC(C)c1ccccc1)n1ccnc1 (stereo not given) | 25 (≈ 77 µM) | 6.3 (≈ 19.4 µM) | 0.1 (≈ 0.308 µM)
23 | C=C(c1ccccc1OC(C)c1ccc(OC)cc1)n1ccnc1 (stereo not given) | 12.5 (≈ 39 µM) | 12.5 (≈ 39 µM) | 0.4 (≈ 1.25 µM)
24 | C=C(c1cc(Cl)ccc1OC(C)c1cccc(Cl)c1)n1ccnc1 (stereo not given) | 6.2 (≈ 17.3 µM) | 12.5 (≈ 34.8 µM) | 0.1 (≈ 0.278 µM)
25 | CC=C(c1cc(Cl)ccc1OCc1ccccc1)n1ccnc1 | 6.2 (≈ 19.1 µM) | 3.1 (≈ 9.54 µM) | 0.2 (≈ 0.616 µM)
26 | CCC=C(c1cc(Cl)ccc1OCc1ccc(Cl)cc1)n1ccnc1 | 6.2 (≈ 16.6 µM) | 0.8 (≈ 2.14 µM) | 0.4 (≈ 1.07 µM)
27 | C=C(c1cc(Cl)ccc1OCCCc1ccccc1)n1ccnc1 | 50 (≈ 148 µM) | 1.6 (≈ 4.72 µM) | 0.2 (≈ 0.59 µM)
28 | C=C(c1cc(Cl)ccc1OCCC)n1ccnc1 | 25 (≈ 95.2 µM) | 0.8 (≈ 3.04 µM) | 0.1 (≈ 0.381 µM)
29 | C=C(c1c(Cl)ccc(Cl)c1OCc1ccc(Cl)cc1)n1ccnc1 | > 100 | > 100 | 12.5 (≈ 32.9 µM)
30 | C=C(c1ccccc1OCCCC)n1ccnc1 | 25 (≈ 103 µM) | 1.6 (≈ 6.6 µM) | 50 (≈ 206 µM)
31 | C=C(c1ccc(Cl)cc1OCc1ccc(Cl)cc1)n1ccnc1 | > 100 | > 100 | > 100
32 | C=C(c1cc(Cl)ccc1OC)n1ccnc1 | > 100 | 3.1 (≈ 13.2 µM) | 0.4 (≈ 1.7 µM)
33 | C=C(c1ccccc1OC(CCC)c1ccccc1)n1ccnc1 (stereo not given) | 12.5 (≈ 39.3 µM) | 12.5 (≈ 39.3 µM) | 0.4 (≈ 1.26 µM)
34 | C=C(c1ccccc1OCc1ccc(Cl)c(Cl)c1)n1ccnc1 | 25 (≈ 72.4 µM) | 3.1 (≈ 8.98 µM) | 0.1 (≈ 0.29 µM)
35 | CC=C(c1cc(Cl)ccc1OCc1ccc(Cl)cc1)n1ccnc1 | 3.1 (≈ 8.63 µM) | 0.8 (≈ 2.23 µM) | 0.8 (≈ 2.23 µM)
36 | C=C(c1cc(Cl)ccc1OCCc1ccccc1)n1ccnc1 | 50 (≈ 154 µM) | 6.3 (≈ 19.4 µM) | 0.1 (≈ 0.308 µM)
37 | C=C(c1ccccc1OCc1ccc(OC)cc1)n1ccnc1 | 25 (≈ 81.6 µM) | 6.2 (≈ 20.2 µM) | 0.1 (≈ 0.326 µM)
38 | C=C(c1cc(Cl)cc(Cl)c1OCc1ccsc1Cl)n1ccnc1 | > 100 | 50 (≈ 130 µM) | 3.1 (≈ 8.04 µM)
39 | C=C(c1ccccc1OCCCOc1ccc(Cl)cc1)n1ccnc1 | 12.5 (≈ 35.2 µM) | 12.5 (≈ 35.2 µM) | 0.1 (≈ 0.282 µM)
40 | CC(C)=C(c1ccccc1OCCc1ccccc1)n1ccnc1 | 50 (≈ 157 µM) | 0.8 (≈ 2.51 µM) | 0.1 (≈ 0.314 µM)

Row | Structure (SMILES) | MIC [1] [µg/mL] | MIC [2] [µg/mL] | MIC [3] [µg/mL]
41 | C=C(c1cc(Cl)cc(Cl)c1OCc1ccc(Cl)cc1)n1ccnc1 | > 100 | > 100 | 6.2 (≈ 16.3 µM)
42 | C=C(c1cc(Cl)ccc1OC(CCC)c1ccccc1)n1ccnc1 (stereo not given) | > 100 | > 100 | 0.8 (≈ 2.27 µM)
43 | CCC=C(c1cc(Cl)ccc1OCc1ccccc1)n1ccnc1 | 6.2 (≈ 18.3 µM) | 1.6 (≈ 4.72 µM) | 1.6 (≈ 4.72 µM)
44 | CC(C)=C(c1ccccc1OCc1ccc(Cl)cc1Cl)n1ccnc1 | 12.5 (≈ 33.5 µM) | 1.6 (≈ 4.29 µM) | 3.1 (≈ 8.3 µM)
45 | C=C(c1ccccc1OC)n1ccnc1 | > 100 | 12.5 (≈ 62.4 µM) | 1.6 (≈ 7.99 µM)
46 | CC(C)=C(c1cc(Cl)ccc1OCc1ccc(Cl)cc1)n1ccnc1 | 6.2 (≈ 16.6 µM) | 6.2 (≈ 16.6 µM) | 0.2 (≈ 0.536 µM)
47 | CC(C)=C(c1cc(Cl)ccc1OCc1ccc(C)cc1)n1ccnc1 | 25 (≈ 70.8 µM) | 12.5 (≈ 35.4 µM) | 1.6 (≈ 4.53 µM)
48 | C=C(c1ccccc1OCc1ccc(CC)cc1)n1ccnc1 | 12.5 (≈ 41.1 µM) | 25 (≈ 82.1 µM) | 0.1 (≈ 0.329 µM)
49 | C=C(c1ccccc1OCc1ccccc1)n1ccnc1 | 12.5 (≈ 45.2 µM) | 3.1 (≈ 11.2 µM) | 0.2 (≈ 0.724 µM)
50 | CC(C)=C(c1ccccc1OCCCc1ccccc1)n1ccnc1 | 25 (≈ 75.2 µM) | 1.6 (≈ 4.81 µM) | 0.2 (≈ 0.602 µM)
51 | CC(C)=C(c1ccccc1OCCCOc1ccc(Cl)cc1)n1ccnc1 | 12.5 (≈ 32.6 µM) | 6.2 (≈ 16.2 µM) | 1.6 (≈ 4.18 µM)
52 | C=C(c1cc(Cl)ccc1OCc1ccc(C)cc1)n1ccnc1 | 25 (≈ 77 µM) | 1.6 (≈ 4.93 µM) | 0.8 (≈ 2.46 µM)
53 | C=C(c1cc(Cl)ccc1OC(C)c1ccc(Cl)cc1)n1ccnc1 (stereo not given) | 12.5 (≈ 34.8 µM) | 12.5 (≈ 34.8 µM) | 0.1 (≈ 0.278 µM)
54 | C/C=C(\c1ccccc1OC(C)c1cccc(Cl)c1)n1ccnc1 (stereo not given) | 3.1 (≈ 9.15 µM) | 1.6 (≈ 4.72 µM) | 0.1 (≈ 0.295 µM)
55 | C=C(c1cc(Cl)ccc1OC(CC)c1ccccc1)n1ccnc1 (stereo not given) | > 100 | 12.5 (≈ 36.9 µM) | 0.1 (≈ 0.295 µM)
56 | CC(C)=C(c1ccccc1OCc1cccc(Cl)c1)n1ccnc1 | 12.5 (≈ 36.9 µM) | 3.1 (≈ 9.15 µM) | 3.1 (≈ 9.15 µM)
57 | C=C(c1ccccc1OCCCc1ccc(Cl)cc1)n1ccnc1 | 12.5 (≈ 36.9 µM) | 0.8 (≈ 2.36 µM) | 0.2 (≈ 0.59 µM)
58 | C=C(c1ccccc1OCC)n1ccnc1 | > 100 | 3.1 (≈ 14.5 µM) | 0.4 (≈ 1.87 µM)
59 | C=C(c1ccccc1OCCCc1ccccc1)n1ccnc1 | 12.5 (≈ 41.1 µM) | 3.1 (≈ 10.2 µM) | 0.1 (≈ 0.329 µM)
60 | CC=C(c1ccccc1OCc1cccc(Cl)c1)n1ccnc1 | 6.2 (≈ 19.1 µM) | 1.6 (≈ 4.93 µM) | 3.1 (≈ 9.54 µM)
